Test results published in ChEMBL document CHEMBL1275312, “Synthesis of new pyrrolo[2,3-d]pyrimidine derivatives as antibacterial and antifungal agents” (2010).
Values after ≈ are worked out from the molar mass of the structure shown.

Key:
Assay type in all cases: functional
[1] = system: Staphylococcus aureus; experiment: Antimicrobial activity against Staphylococcus aureus NCTC 7447 at 5 mg/ml after 24 hrs by agar well diffusion assay; details: NCTC 7447, 24 h, read-out: IZ
In short: (§1)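 Agar well diffusion against S. aureus NCTC-7447 and E. coli NCTC-10416 (maintained on Mueller-Hinton agar, 24 h, 37 ± 1 °C) and C. albicans ATCC-10145 (Sabouraud dextrose agar, 48 h, 28 ± 1 °C). Inocula: colonies suspended in 5 mL sterile saline. Wells pre-incubated 1 h in refrigerator, then incubated 24 h at 37 °C (bacteria) or 48 h at 28 °C (fungi). Inhibition zone diameter measured. DMSO blank.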

[2] = system: Escherichia coli; experiment: Antimicrobial activity against Escherichia coli NCTC 10416 by twofold serial dilution method
In short: (§2)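 MIC by two-fold serial dilution, limited to compounds giving inhibition zones of at least 18 mm in the well diffusion screen. Strains: S. aureus NCTC-7447 and E. coli NCTC-10416 on Mueller-Hinton agar at 37 ± 1 °C; C. albicans ATCC-10145 on Sabouraud dextrose agar at 28 ± 1 °C. Inocula were colony suspensions in sterile saline. MIC taken as the lowest concentration (highest dilution) inhibiting growth.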

[3] = system: Staphylococcus aureus; experiment: Antimicrobial activity against Staphylococcus aureus NCTC 7447 by twofold serial dilution method; in short: as §2
[4] = system: Escherichia coli; experiment: Antimicrobial activity against Escherichia coli NCTC 10416 at 5 mg/ml after 24 hrs by agar well diffusion assay; details: NCTC 10416, 24 h, read-out: IZ; in short: as §1
[5] = system: Candida albicans; experiment: Antimicrobial activity against Candida albicans ATCC 10145 at 5 mg/ml after 48 hrs by agar well diffusion assay; details: ATCC 10145, 48 h, read-out: IZ; in short: as §1

Compound | zone of inhibition at 5000 µg/mL [1] [mm] | MIC [2] [µg/mL] | MIC [3] [µg/mL] | zone of inhibition at 5000 µg/mL [4] [mm] | zone of inhibition at 5000 µg/mL [5] [mm]
Cc1ccc(-c2cc3c(N)nc(N)nc3n2-c2ccccc2)cc1 | 25 | 2500 (≈ 7.93 mM) | 620 (≈ 1.97 mM) | 19 | 23
N=c1c2cc(-c3ccc(Br)cc3)n(-c3ccccc3)c2ncn1N | 25 | 1250 (≈ 3.29 mM) | 310 (≈ 0.815 mM) | 27 | 27
N=c1c2cc(-c3ccc(Cl)cc3)n(-c3ccccc3)c2ncn1N | 21 | 1250 (≈ 3.72 mM) | 310 (≈ 0.923 mM) | 22 | 27
Cc1ccc(-c2cc3c(=N)n(N)cnc3n2-c2ccccc2)cc1 | 21 | 2500 (≈ 7.93 mM) | 620 (≈ 1.97 mM) | 20 | 21
N=c1c2cc(-c3ccc(F)cc3)n(-c3ccccc3)c2ncn1N | 17 | – | – | 15 | 15
c1ccc(-c2cc3c(ncn4ncnc34)n2-c2ccccc2)cc1 | 13 | – | – | 16 | 17
Brc1ccc(-c2cc3c(ncn4ncnc34)n2-c2ccccc2)cc1 | 19 | – | – | 14 | 19
Clc1ccc(-c2cc3c(ncn4ncnc34)n2-c2ccccc2)cc1 | 17.5 | – | – | 18 | 18
Cc1ccc(-c2cc3c(ncn4ncnc34)n2-c2ccccc2)cc1 | – | – | – | – | 11
Fc1ccc(-c2cc3c(ncn4ncnc34)n2-c2ccccc2)cc1 | 17 | – | – | 16 | 17
Clc1ncnc2c1cc(-c1ccccc1)n2-c1ccccc1 | 13 | – | – | 14 | 16.5
Clc1ncnc2c1cc(-c1ccc(Br)cc1)n2-c1ccccc1 | 16 | – | – | 17 | 17
Clc1ccc(-c2cc3c(Cl)ncnc3n2-c2ccccc2)cc1 | 12 | – | – | 13 | 12
Cc1ccc(-c2cc3c(Cl)ncnc3n2-c2ccccc2)cc1 | 12 | – | – | 13 | 16
Fc1ccc(-c2cc3c(Cl)ncnc3n2-c2ccccc2)cc1 | 15 | – | – | 13 | 15
NNc1ncnc2c1cc(-c1ccccc1)n2-c1ccccc1 | 27 | 2500 (≈ 8.3 mM) | 620 (≈ 2.06 mM) | 18 | 31
NNc1ncnc2c1cc(-c1ccc(Br)cc1)n2-c1ccccc1 | 25 | – | 620 (≈ 1.63 mM) | 15 | 23
NNc1ncnc2c1cc(-c1ccc(Cl)cc1)n2-c1ccccc1 | 17 | – | – | 16 | 19
Cc1ccc(-c2cc3c(NN)ncnc3n2-c2ccccc2)cc1 | 14 | – | – | 13 | 17
NNc1ncnc2c1cc(-c1ccc(F)cc1)n2-c1ccccc1 | 31 | 1250 (≈ 3.91 mM) | 310 (≈ 0.971 mM) | 20 | 32
c1ccc(-c2cc3c(ncn4nnnc34)n2-c2ccccc2)cc1 | 16 | – | – | 16 | 17
Brc1ccc(-c2cc3c(ncn4nnnc34)n2-c2ccccc2)cc1 | 16 | – | – | 15 | 17

Compound | zone of inhibition at 5000 µg/mL [1] [mm] | MIC [2] [µg/mL] | MIC [3] [µg/mL] | zone of inhibition at 5000 µg/mL [4] [mm] | zone of inhibition at 5000 µg/mL [5] [mm]
Clc1ccc(-c2cc3c(ncn4nnnc34)n2-c2ccccc2)cc1 | 14 | – | – | 15 | 17
Fc1ccc(-c2cc3c(ncn4nnnc34)n2-c2ccccc2)cc1 | – | – | – | – | 11
Nc1ncnc2c1cc(-c1ccccc1)n2-c1ccccc1 | 15 | – | – | 14 | 20
Nc1ncnc2c1cc(-c1ccc(Cl)cc1)n2-c1ccccc1 | 17 | – | – | 16 | 16
Cc1ccc(-c2cc3c(N)ncnc3n2-c2ccccc2)cc1 | 23 | – | 2500 (≈ 8.32 mM) | 14 | 25
C/C=N\c1ncnc2c1cc(-c1ccccc1)n2-c1ccccc1 | 21 | – | 1250 (≈ 4 mM) | 16 | 21
C/C=N\c1ncnc2c1cc(-c1ccc(Cl)cc1)n2-c1ccccc1 | 17 | – | – | 16 | 17
C/C=N/c1ncnc2c1cc(-c1ccc(C)cc1)n2-c1ccccc1 | 16 | – | – | 17 | 15
Nc1nc(N)c2cc(-c3ccccc3)n(-c3ccccc3)c2n1 | 24 | – | 620 (≈ 2.06 mM) | 13 | 24
Nc1nc(N)c2cc(-c3ccc(Cl)cc3)n(-c3ccccc3)c2n1 | 24 | – | 1250 (≈ 3.72 mM) | 14 | 23
Cc1nc(N)c2cc(-c3ccc(Cl)cc3)n(-c3ccccc3)c2n1 | 25 | – | 620 (≈ 1.85 mM) | 14 | 24
Cc1ccc(-c2cc3c(N)nc(C)nc3n2-c2ccccc2)cc1 | 17 | – | – | 14 | 16
CCO/C=N/c1c(C#N)cc(-c2ccccc2)n1-c1ccccc1 | 16 | – | – | 17 | 19
CCO/C=N/c1c(C#N)cc(-c2ccc(Br)cc2)n1-c1ccccc1 | – | – | – | – | 11
CCO/C=N/c1c(C#N)cc(-c2ccc(Cl)cc2)n1-c1ccccc1 | – | – | – | – | 11
CCO/C=N/c1c(C#N)cc(-c2ccc(C)cc2)n1-c1ccccc1 | – | – | – | 11 | –
CCO/C=N/c1c(C#N)cc(-c2ccc(F)cc2)n1-c1ccccc1 | 13 | – | – | 13 | 16
N=c1c2cc(-c3ccccc3)n(-c3ccccc3)c2ncn1N | 21 | – | 1250 (≈ 4.15 mM) | 16 | 23
CC1(C)S[C@@H]2[C@H](NC(=O)[C@H](N)c3ccccc3)C(=O)N2[C@H]1C(=O)O [AMPICILLIN] | 9 | 1250 (≈ 3.58 mM) | 620 (≈ 1.77 mM) | 9 | –
OC(Cn1cncn1)(Cn1cncn1)c1ccc(F)cc1F [FLUCONAZOLE] | – | – | – | – | 26
CN(C)[C@@H]1C(O)=C(C(N)=O)C(=O)[C@@]2(O)C(O)=C3C(=O)c4c(O)cccc4[C@@](C)(O)[C@H]3C[C@@H]12 [TETRACYCLINE] | 20 | – | – | 18 | –
